Measurements published in ChEMBL document CHEMBL4732237, “Discovery of 4-alkoxy-2-aryl-6,7-dimethoxyquinolines as a new class of topoisomerase I inhibitors endowed with potent in vitro anticancer activity” (2021).

Experiments:
Type in all cases: functional
[1] = system: Malme-3M; experiment: Growth inhibition of human Malme-3M cells incubated for 48 hrs by sulforhodamine B assay
Method in brief: (§1)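 NCI five-dose screen (0.01–100 µM; five concentrations plus control). Cells grown in RPMI 1640/5% FBS/2 mM L-glutamine and preincubated 24 h, with time-zero plates TCA-fixed. Drug exposure 48 h at 37 °C, followed by SRB protein staining and reading at 515 nm. GI50 is the concentration at [(Ti-Tz)/(C-Tz)]×100 = 50.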

[2] = system: BT-549; experiment: Growth inhibition of human BT-549 cells incubated for 48 hrs by sulforhodamine B assay
Method in brief: (§2)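 NCI five-dose screen covering 0.01–100 µM, prepared as 10-fold or ½-log dilutions from DMSO stock. Cells in RPMI 1640 with 5% FBS were exposed for 48 h at 37 °C after 24 h preincubation. Adherent cells were fixed with TCA (final 10%) and suspension cells were settled before fixing. Stain was SRB, read at 515 nm. GI50 = 50% reduction in net protein increase versus control, with Tz taken at drug addition.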

[3] = system: HOP-92; experiment: Growth inhibition of human HOP-92 cells incubated for 48 hrs by sulforhodamine B assay; method in brief: as §2
[4] = system: COLO 205; experiment: Growth inhibition of human COLO 205 cells incubated for 48 hrs by sulforhodamine B assay; method in brief: as §2
[5] = system: SN12C; experiment: Growth inhibition of human SN12C cells incubated for 48 hrs by sulforhodamine B assay; method in brief: as §1
[6] = system: OVCAR-5; experiment: Growth inhibition of human OVCAR-5 cells incubated for 48 hrs by sulforhodamine B assay; method in brief: as §1
[7] = system: UACC-257; experiment: Growth inhibition of human UACC-257 cells incubated for 48 hrs by sulforhodamine B assay
Method in brief: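 NCI five-dose assay, with drug stocks in DMSO diluted in medium to five concentrations (10-fold or ½-log series). Cells in RPMI 1640/5% FBS were pre-incubated 24 h, and time-zero plates were TCA-fixed at drug addition. After 48 h at 37 °C, cells were TCA-fixed, SRB-stained and read at 515 nm. GI50 is from [(Ti-Tz)/(C-Tz)]×100 = 50, TGI from Ti = Tz, and LC50 from [(Ti-Tz)/Tz]×100 = -50.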

[8] = system: SR; experiment: Growth inhibition of human SR cells incubated for 48 hrs by sulforhodamine B assay; method in brief: as §1
[9] = system: NCI-H23; experiment: Growth inhibition of human NCI-H23 cells incubated for 48 hrs by sulforhodamine B assay; method in brief: as §1
[10] = system: PC-3; experiment: Growth inhibition of human PC-3 cells incubated for 48 hrs by sulforhodamine B assay; method in brief: as §1
[11] = system: HOP-62; experiment: Growth inhibition of human HOP-62 cells incubated for 48 hrs by sulforhodamine B assay; method in brief: as §2
[12] = Growth inhibition of human Breast cancer cell line incubated for 48 hrs by sulforhodamine B assay
Method in brief: (§3)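 NCI-60 five-dose screen. Cells in RPMI 1640 with 5% FBS and 2 mM L-glutamine were plated at 5000–40,000 cells/well and preincubated 24 h at 37 °C, 5% CO2. Drugs in DMSO were given at five serial 10-fold or ½-log dilutions for 48 h. Adherent cells fixed with 10% TCA (final); suspension cells fixed after settling. SRB stained; A515. GI50 from [(Ti-Tz)/(C-Tz)]x100 = 50.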

[13] = Growth inhibition of human Non-small cell lung cancer cell line incubated for 48 hrs by sulforhodamine B assay; method in brief: as §3
[14] = Growth inhibition of human leukemia cell line incubated for 48 hrs by sulforhodamine B assay; conditions: leukaemia cell line; method in brief: as §3
[15] = Growth inhibition of human Prostate tumor cell line incubated for 48 hrs by sulforhodamine B assay; method in brief: as §3
[16] = system: CNS carcinoma cell; experiment: Growth inhibition of human CNS carcinoma cell incubated for 48 hrs by sulforhodamine B assay; method in brief: as §3
[17] = Growth inhibition of human Renal cancer cell line incubated for 48 hrs by sulforhodamine B assay; method in brief: as §3
[18] = system: Melanoma cell line; experiment: Growth inhibition of human Melanoma cell line incubated for 48 hrs by sulforhodamine B assay; method in brief: as §3
[19] = system: Colon cancer cell line; experiment: Growth inhibition of human colon cancer cell line incubated for 48 hrs by sulforhodamine B assay; method in brief: as §3
[20] = system: Ovarian cancer cell line; experiment: Growth inhibition of human Ovarian cancer cell line incubated for 48 hrs by sulforhodamine B assay; method in brief: as §3

Row | SMILES | GI50 [1] | GI50 [2] | GI50 [3] | GI50 [4] | GI50 [5] | GI50 [6] | GI50 [7] | GI50 [8] | GI50 [9] | GI50 [10] | GI50 [11] | LC50 [12] | TGI [12] | LC50 (concentration killing 50% of cells) [13] | TGI [13] | LC50 [14] | TGI [14] | LC50 (concentration killing 50% of cells) [15] | TGI [15] | LC50 [16] | further results
1 | COc1cc2nc(-c3ccc(C(F)(F)F)cc3)cc(OCCCN3CCC(O)CC3)c2cc1OC | 2.65 µM | 6.59 µM | 1.68 µM | 0.456 µM | 1.44 µM | 3.14 µM | 2.28 µM | 0.274 µM | 6.16 µM | 3.66 µM | 1.8 µM | – | – | – | – | – | – | – | – | – | –
2 | COc1cc2nc(-c3ccc(Cl)cc3)cc(OCCCN3CCCC3)c2cc1OC | 1.68 µM | 1.77 µM | 0.85 µM | 0.459 µM | 0.914 µM | 1.03 µM | 1.96 µM | 0.251 µM | 2.45 µM | 1.76 µM | 1.38 µM | 29.6 µM | 5.8 µM | 39.7 µM | 10.4 µM | 32 µM | 4.99 µM | 39.6 µM | 12.1 µM | 33.5 µM | TGI [16]: 10.1 µM; LC50 (concentration giving 50% net cell kill) [17]: 28.9 µM; TGI [17]: 7.66 µM; LC50 (50% lethal concentration) [18]: 14.6 µM; TGI [18]: 4.26 µM; LC50 [19]: 39.1 µM; TGI [19]: 8.31 µM; LC50 [20]: 55.1 µM; TGI [20]: 14.8 µM
3 | COc1cc2nc(-c3ccc(Cl)cc3)cc(OCCCN3CCCCC3)c2cc1OC | 1.74 µM | 1.43 µM | 1.02 µM | 0.582 µM | 0.946 µM | 1.16 µM | 1.92 µM | 0.373 µM | 2.95 µM | 1.74 µM | 2.37 µM | – | – | – | – | – | – | – | – | – | –
4 | COc1cc2nc(-c3ccc(C(F)(F)F)cc3)cc(OCCCN3CCOCC3)c2cc1OC | 1.38 µM | 5 µM | 1 µM | 0.529 µM | 0.675 µM | 1.92 µM | 1.67 µM | 0.242 µM | 2.36 µM | 2.19 µM | 1.67 µM | – | – | – | – | – | – | – | – | – | –
5 | COc1cc2nc(-c3ccc(Cl)cc3)cc(OCCCN3CCC(O)CC3)c2cc1OC | 1.89 µM | 2.79 µM | 1.25 µM | 0.532 µM | 1.26 µM | 1.16 µM | 2.06 µM | 0.373 µM | 2.83 µM | 2.02 µM | 1.98 µM | – | – | – | – | – | – | – | – | – | –
6 | COc1cc2nc(-c3ccc(C(F)(F)F)cc3)cc(OCCCN3CCCC3)c2cc1OC | 1.01 µM | 1.99 µM | 0.46 µM | 0.401 µM | 0.673 µM | 0.803 µM | 1.41 µM | 0.133 µM | 1.91 µM | 1.07 µM | 1.03 µM | 40.8 µM | 6.8 µM | 57.9 µM | 12.7 µM | 81.6 µM | 6.17 µM | 89.5 µM | 16.8 µM | 44.9 µM | TGI [16]: 11.7 µM; LC50 (concentration giving 50% net cell kill) [17]: 40.1 µM; TGI [17]: 10.2 µM; LC50 (50% lethal concentration) [18]: 23.7 µM; TGI [18]: 4.08 µM; LC50 [19]: 50.4 µM; TGI [19]: 8.07 µM; LC50 [20]: 81 µM; TGI [20]: 28.1 µM
7 | COc1cc2nc(-c3ccc(Cl)cc3)cc(OCCCN3CCOCC3)c2cc1OC | 2.01 µM | 2.59 µM | 1.36 µM | 0.62 µM | 1.3 µM | 1.58 µM | 1.92 µM | 0.414 µM | – | 2.63 µM | 1.98 µM | – | – | – | – | – | – | – | – | – | –
8 | COc1cc2nc(-c3ccc(C(F)(F)F)cc3)cc(OCCCN3CCCCC3)c2cc1OC | 1.26 µM | 1.48 µM | 0.678 µM | 0.406 µM | 0.668 µM | 0.71 µM | 1.7 µM | 0.193 µM | 1.91 µM | 1.34 µM | 0.947 µM | 43 µM | 9.29 µM | 50.6 µM | 13.8 µM | 74.8 µM | 10.3 µM | 42.2 µM | 13.8 µM | 38.8 µM | TGI [16]: 11.9 µM; LC50 (concentration giving 50% net cell kill) [17]: 35 µM; TGI [17]: 11 µM; LC50 (50% lethal concentration) [18]: 19.9 µM; TGI [18]: 4.14 µM; LC50 [19]: 40.8 µM; TGI [19]: 10.3 µM; LC50 [20]: 65.5 µM; TGI [20]: 19.7 µM
